# Measured values reported in ChEMBL document CHEMBL3352165 (Eur J Med Chem, 2014).
# Legend:
# [1] = target: Platelet-derived growth factor receptor beta (Homo sapiens, UniProt P09619); assay: Inhibition of PDGFRbeta (unknown origin) by ELISA method
# How it was run: (§1)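 Phosphotyrosine ELISA with purified kinase (20 ng) and 5 µM ATP in buffer (50 mM HEPES pH 7.4, 20 mM MgCl2, 0.1 mM MnCl2, 0.2 mM Na3VO4, 1 mM DTT), 1 h at 37 °C, DMSO ≤1%. Detection by PY99 antibody, then HRP anti-mouse IgG with o-phenylenediamine, A490. IC50 by Logit from at least three independent tests.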
# [2] = target: Mast/stem cell growth factor receptor Kit (Homo sapiens, UniProt P10721); assay: Inhibition of c-KIT (unknown origin) by ELISA method; how it was run: as §1
# Chain of Mast/stem cell growth factor receptor Kit (P10721 whole entry): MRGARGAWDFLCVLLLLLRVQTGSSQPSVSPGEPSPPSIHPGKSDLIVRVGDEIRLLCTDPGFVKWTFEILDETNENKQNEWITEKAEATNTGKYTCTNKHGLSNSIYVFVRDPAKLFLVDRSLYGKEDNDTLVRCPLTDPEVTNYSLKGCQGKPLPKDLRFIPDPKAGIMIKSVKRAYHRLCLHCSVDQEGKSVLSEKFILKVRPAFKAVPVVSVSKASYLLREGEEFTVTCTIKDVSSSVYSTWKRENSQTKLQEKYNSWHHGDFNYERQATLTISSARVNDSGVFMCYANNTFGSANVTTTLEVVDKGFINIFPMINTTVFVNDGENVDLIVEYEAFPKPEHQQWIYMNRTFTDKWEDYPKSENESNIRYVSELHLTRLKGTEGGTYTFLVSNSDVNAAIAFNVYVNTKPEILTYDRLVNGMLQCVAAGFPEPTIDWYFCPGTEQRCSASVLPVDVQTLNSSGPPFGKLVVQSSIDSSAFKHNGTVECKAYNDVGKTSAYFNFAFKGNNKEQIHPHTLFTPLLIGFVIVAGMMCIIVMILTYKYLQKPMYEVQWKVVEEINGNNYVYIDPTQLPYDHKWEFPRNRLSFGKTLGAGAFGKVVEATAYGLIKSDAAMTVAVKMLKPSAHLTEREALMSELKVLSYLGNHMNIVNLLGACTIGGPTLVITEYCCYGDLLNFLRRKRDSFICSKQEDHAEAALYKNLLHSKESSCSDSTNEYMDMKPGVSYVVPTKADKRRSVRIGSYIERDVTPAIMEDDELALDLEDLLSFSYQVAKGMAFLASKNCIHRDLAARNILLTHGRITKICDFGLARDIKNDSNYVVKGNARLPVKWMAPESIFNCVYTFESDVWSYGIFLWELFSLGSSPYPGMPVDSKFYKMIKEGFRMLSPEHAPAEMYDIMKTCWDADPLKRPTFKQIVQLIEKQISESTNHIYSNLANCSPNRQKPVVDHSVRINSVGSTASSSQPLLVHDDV
# [3] = target: Epidermal growth factor receptor (Homo sapiens, UniProt P00533); assay: Inhibition of HER1 (unknown origin) assessed as reduction in autophosphorylation by ELISA method
# [4] = target: Receptor tyrosine-protein kinase erbB-2 (Homo sapiens, UniProt P04626); assay: Inhibition of HER2 (unknown origin) assessed as reduction in autophosphorylation by ELISA method; how it was run: as §1
# Chain of Receptor tyrosine-protein kinase erbB-2 (P04626 whole entry): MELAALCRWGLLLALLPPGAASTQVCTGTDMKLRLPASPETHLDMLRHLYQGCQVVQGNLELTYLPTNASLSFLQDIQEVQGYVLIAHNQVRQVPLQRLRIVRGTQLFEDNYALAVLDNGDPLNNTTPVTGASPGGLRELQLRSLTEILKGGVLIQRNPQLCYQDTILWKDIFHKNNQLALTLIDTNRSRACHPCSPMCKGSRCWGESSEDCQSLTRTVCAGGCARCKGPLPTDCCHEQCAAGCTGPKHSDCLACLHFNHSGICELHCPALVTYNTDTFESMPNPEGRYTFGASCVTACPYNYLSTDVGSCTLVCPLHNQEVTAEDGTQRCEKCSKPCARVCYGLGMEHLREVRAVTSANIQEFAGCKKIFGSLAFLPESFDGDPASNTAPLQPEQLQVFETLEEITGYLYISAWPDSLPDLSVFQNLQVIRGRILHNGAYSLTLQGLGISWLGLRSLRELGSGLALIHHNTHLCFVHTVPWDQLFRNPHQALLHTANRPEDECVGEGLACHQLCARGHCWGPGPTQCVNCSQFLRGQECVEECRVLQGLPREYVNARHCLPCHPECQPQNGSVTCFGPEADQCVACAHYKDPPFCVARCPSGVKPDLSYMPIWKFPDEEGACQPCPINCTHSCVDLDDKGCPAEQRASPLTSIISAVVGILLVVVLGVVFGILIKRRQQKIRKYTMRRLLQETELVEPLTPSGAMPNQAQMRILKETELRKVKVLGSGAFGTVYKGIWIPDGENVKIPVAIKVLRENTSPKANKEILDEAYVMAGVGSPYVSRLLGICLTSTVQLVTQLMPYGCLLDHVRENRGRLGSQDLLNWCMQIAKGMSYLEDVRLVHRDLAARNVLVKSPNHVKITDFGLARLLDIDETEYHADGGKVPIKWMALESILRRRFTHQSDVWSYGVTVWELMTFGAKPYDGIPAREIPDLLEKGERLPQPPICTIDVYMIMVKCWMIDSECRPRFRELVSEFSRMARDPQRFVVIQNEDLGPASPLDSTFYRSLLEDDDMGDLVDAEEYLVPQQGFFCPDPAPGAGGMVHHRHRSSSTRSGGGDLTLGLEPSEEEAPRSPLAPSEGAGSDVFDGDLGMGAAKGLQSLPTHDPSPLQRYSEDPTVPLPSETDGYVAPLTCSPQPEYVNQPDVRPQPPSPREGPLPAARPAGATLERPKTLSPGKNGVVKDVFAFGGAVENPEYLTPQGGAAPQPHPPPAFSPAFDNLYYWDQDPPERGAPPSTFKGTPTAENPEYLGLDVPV
# [5] = target: Vascular endothelial growth factor receptor 2 (Homo sapiens, UniProt P35968); assay: Inhibition of KDR (unknown origin) by ELISA method; how it was run: as §1
# Chain of Vascular endothelial growth factor receptor 2 (P35968 whole entry): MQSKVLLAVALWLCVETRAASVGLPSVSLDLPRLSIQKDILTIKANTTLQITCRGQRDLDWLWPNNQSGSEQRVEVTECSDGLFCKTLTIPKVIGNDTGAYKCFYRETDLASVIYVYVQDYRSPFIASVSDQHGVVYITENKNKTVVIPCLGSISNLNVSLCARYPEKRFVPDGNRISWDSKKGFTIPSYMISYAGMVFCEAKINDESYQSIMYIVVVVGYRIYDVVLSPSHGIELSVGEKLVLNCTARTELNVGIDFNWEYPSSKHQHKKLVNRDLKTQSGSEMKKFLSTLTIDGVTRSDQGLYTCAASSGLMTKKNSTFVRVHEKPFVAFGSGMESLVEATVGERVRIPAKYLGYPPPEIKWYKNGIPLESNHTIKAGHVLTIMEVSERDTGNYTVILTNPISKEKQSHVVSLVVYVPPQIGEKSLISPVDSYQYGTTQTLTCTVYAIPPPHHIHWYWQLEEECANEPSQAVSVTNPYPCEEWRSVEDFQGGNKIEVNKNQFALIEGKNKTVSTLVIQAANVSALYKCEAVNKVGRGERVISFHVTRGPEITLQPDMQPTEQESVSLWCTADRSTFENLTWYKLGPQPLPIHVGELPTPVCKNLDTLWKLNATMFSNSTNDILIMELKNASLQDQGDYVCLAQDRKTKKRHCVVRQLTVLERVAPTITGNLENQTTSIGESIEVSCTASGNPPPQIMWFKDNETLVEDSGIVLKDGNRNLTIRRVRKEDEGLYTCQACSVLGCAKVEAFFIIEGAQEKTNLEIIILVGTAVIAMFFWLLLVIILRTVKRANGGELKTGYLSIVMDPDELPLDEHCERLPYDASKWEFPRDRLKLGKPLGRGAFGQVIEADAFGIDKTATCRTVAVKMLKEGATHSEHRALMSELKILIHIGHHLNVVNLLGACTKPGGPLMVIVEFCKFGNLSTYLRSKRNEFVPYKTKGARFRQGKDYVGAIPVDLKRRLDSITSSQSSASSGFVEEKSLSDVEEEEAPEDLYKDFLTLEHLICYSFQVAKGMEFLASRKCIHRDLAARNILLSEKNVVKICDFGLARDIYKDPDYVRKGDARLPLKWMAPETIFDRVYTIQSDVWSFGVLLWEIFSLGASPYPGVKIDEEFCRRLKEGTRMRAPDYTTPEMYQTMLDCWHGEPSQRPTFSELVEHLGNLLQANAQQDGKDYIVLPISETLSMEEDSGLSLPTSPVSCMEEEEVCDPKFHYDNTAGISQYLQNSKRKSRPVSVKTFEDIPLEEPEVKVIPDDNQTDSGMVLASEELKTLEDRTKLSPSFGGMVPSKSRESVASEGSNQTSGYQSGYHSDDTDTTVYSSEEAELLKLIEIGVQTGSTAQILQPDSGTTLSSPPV
# A-431 = assay: Cytotoxicity against human A431 cells assessed as inhibition of cell growth after 72 hrs by sulforhodamine B assay; type: functional, cell-based; settings: A-431, 72 h
# How it was run: (§2)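 Cells grown in RPMI-1640 with 5% FBS and plated at 5.0×10^4/ml. Next day exposed to 0.5–5000 ng/ml for 3 days. Survival read by sulforhodamine B staining. IC50 taken from growth curves; mean of at least three determinations.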
# MCF7 = assay: Cytotoxicity against human MCF7 cells assessed as inhibition of cell growth after 72 hrs by sulforhodamine B assay; type: functional, cell-based; settings: MCF7, 72 h; how it was run: as §2
# [6] = Cytotoxicity against human SKBR3 cells assessed as inhibition of cell growth after 72 hrs by sulforhodamine B assay; type: functional, cell-based; settings: SK-BR-3, 72 h; how it was run: as §2
# BT-474 = assay: Cytotoxicity against human BT474 cells assessed as inhibition of cell growth after 72 hrs by sulforhodamine B assay; type: functional, cell-based; settings: BT-474, 72 h; how it was run: as §2
# cells [7] = settings: Homo sapiens, SK-OV-3, 72 h
# [8] = AUC (0 to 24 hrs) in Beagle dog at 240 mg/kg, po administered as single dose measured after 0.25 to 24 hrs post dose by LC/MS/MS method; type: ADME, organism-based, Canis lupus familiaris; set-up: time < 24 hr, dose 240 mg/kg, route oral; settings: plasma
# How it was run: (§3)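 Single oral gavage of 240 mg/kg to beagle dogs (n = 6). Blood sampled at 0.25–24 h, kept on ice, centrifuged within 1 h (1000 × g, 4 °C, 15 min), plasma stored at −20 °C. Drug quantified by validated LC/MS/MS. AUC0–24 from non-compartmental analysis; Cmax and MRT taken directly from concentration–time data.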
# MRC5 = assay: cells; settings: Homo sapiens, MRC5, 72 h
# [9] = Tmax in Beagle dog at 240 mg/kg, po administered as single dose measured after 0.25 to 24 hrs post dose by LC/MS/MS method; type: ADME, organism-based, Canis lupus familiaris; set-up: dose 240 mg/kg, route oral; settings: in vivo
# How it was run: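 Beagle dogs (n = 6), single oral gavage dose of 240 mg/kg. Plasma levels measured by validated LC/MS/MS. Tmax read directly from the concentration-time data.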
# MDA-MB-231 = assay: cells; settings: Homo sapiens, MDA-MB-231, 72 h
# NCI-H460 = assay: cells; settings: Homo sapiens, NCI-H460, 72 h
# [10] = Cmax in Beagle dog at 240 mg/kg, po administered as single dose measured after 0.25 to 24 hrs post dose by LC/MS/MS method; type: ADME, organism-based, Canis lupus familiaris; set-up: dose 240 mg/kg, route oral; settings: in vivo; how it was run: as §3
# [11] = Mean residence time in Beagle dog at 240 mg/kg, po administered as single dose measured after 0.25 to 24 hrs post dose by LC/MS/MS method; type: ADME, organism-based, Canis lupus familiaris; set-up: dose 240 mg/kg, route oral; settings: in vivo; how it was run: as §3
# cells [12] = settings: Homo sapiens, Calu-3, 72 h
# MDA-MB-453 = assay: cells; settings: Homo sapiens, MDA-MB-453, 72 h
# Mus musculus = assay: Toxicity in human Calu3 cells xenografted BALB/cA mouse assessed as body weight loss at 200 mg/kg, po measured every other day for 21 days; type: organism-based, Calu-3; set-up: dose 200 mg/kg, route oral; settings: in vivo, 504 h
# How it was run: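 Female BALB/cA nude mice, 6–7 weeks old, implanted s.c. on the mid-right flank with 2×10^6 Calu-3 cells in 0.2 ml PBS. At 60–150 mm³ tumour volume, mice randomised into six per treatment group (twelve vehicle controls). Oral dosing in 0.5% CMC aqueous solution with 0.1% Tween-80. Body weight recorded every other day for 21 d.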
# [13] = Antitumor activity against human Calu3 cells xenografted in BALB/cA mouse assessed as tumor growth inhibition at 200 mg/kg, po; type: functional; settings: Calu-3, read-out: TGI
# How it was run: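 Female BALB/cA nude mice, 6–7 weeks old, implanted s.c. on midright side with 2×10^6 Calu-3 cells in 0.2 ml PBS. Grouped at 60–150 mm³ tumour volume (6 per treated group, 12 vehicle). Oral dosing in 0.5% CMC with 0.1% Tween-80. Caliper volume = L×W²×0.5; inhibition = (1 − T/C)×100% on relative tumour volume; weight tracked for 21 d.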
# Chain of Platelet-derived growth factor receptor beta (P09619 whole entry): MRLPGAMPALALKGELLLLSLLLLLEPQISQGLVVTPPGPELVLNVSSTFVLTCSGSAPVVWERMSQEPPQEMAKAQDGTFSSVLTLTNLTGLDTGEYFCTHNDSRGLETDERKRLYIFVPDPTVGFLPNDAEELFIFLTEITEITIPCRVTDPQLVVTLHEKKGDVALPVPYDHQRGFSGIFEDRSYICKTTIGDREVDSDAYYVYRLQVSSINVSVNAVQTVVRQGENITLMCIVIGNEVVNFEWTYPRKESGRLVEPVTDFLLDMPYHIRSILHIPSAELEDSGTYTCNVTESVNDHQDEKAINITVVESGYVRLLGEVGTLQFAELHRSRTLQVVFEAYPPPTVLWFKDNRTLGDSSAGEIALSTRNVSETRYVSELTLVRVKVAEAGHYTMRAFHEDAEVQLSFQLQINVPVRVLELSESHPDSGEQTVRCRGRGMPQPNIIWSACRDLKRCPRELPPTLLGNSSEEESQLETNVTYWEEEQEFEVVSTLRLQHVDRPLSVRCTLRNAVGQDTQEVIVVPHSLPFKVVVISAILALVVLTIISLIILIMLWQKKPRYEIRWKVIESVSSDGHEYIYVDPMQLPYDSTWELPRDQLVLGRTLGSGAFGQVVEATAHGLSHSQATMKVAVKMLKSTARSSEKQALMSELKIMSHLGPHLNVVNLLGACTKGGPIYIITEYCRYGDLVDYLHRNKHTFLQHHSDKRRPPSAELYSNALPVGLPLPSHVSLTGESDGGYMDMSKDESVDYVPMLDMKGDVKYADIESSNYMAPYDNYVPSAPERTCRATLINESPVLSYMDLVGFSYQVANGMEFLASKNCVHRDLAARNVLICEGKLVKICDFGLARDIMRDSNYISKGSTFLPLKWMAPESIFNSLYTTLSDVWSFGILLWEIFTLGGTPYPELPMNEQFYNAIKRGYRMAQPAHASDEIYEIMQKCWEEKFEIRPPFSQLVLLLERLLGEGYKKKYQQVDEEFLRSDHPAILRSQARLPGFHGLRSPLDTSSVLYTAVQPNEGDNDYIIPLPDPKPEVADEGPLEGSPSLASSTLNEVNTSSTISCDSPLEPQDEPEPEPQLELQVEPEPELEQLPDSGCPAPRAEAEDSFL
SMILES,IC50 [1] [µM],IC50 [2] [µM],IC50 [3] [nM],IC50 [4] [nM],IC50 [5] [µM],IC50 (A-431) [nM],IC50 (MCF7) [µM],IC50 [6] [nM],IC50 (BT-474) [nM],other results
CS(=O)(=O)CCNC(CS(C)(=O)=O)c1ccc(-c2ccc3ncnc(Nc4ccc(OCc5cccc(F)c5)c(Cl)c4)c3c2)o1 (racemic),> 200,> 200,28.7,52.2,> 200,684,7.01,123,104,–
CCNC(CS(C)(=O)=O)c1ccc(-c2ccc3ncnc(Nc4ccc(OCc5cccc(F)c5)c(Cl)c4)c3c2)o1 (racemic),> 200,> 200,14.7,15.5,> 200,884,8.73,33.9,109,–
CC(C)NC(CS(C)(=O)=O)c1ccc(-c2ccc3ncnc(Nc4ccc(OCc5cccc(F)c5)c(Cl)c4)c3c2)o1 (racemic),> 200,> 200,–,48.3,> 200,623,6.11,101,94.4,–
CCOC(=O)N[C@H](CS(C)(=O)=O)c1ccc(-c2ccc3ncnc(Nc4ccc(OCc5cccc(F)c5)c(Cl)c4)c3c2)o1,> 200,> 200,89.6,152,> 200,884,8.93,106,120,–
CS(=O)(=O)CC(N)c1ccc(-c2ccc3ncnc(Nc4ccc(OCc5cccc(F)c5)c(Cl)c4)c3c2)o1 (racemic),> 200,> 200,17.6,3.4,> 200,683,6.62,26.6,75.4,–
CN(C)[C@@H](CS(C)(=O)=O)c1ccc(-c2ccc3ncnc(Nc4ccc(OCc5cccc(F)c5)c(Cl)c4)c3c2)o1,> 200,> 200,30.4,26.1,> 200,768,6.67,27.8,83.2,–
CNC(CS(C)(=O)=O)c1ccc(-c2ccc3ncnc(Nc4ccc(OCc5cccc(F)c5)c(Cl)c4)c3c2)o1 (racemic),> 200,> 200,34.8,1,> 200,648,6.52,30.1,76.8,–
CCCCOC(=O)N[C@H](CS(C)(=O)=O)c1ccc(-c2ccc3ncnc(Nc4ccc(OCc5cccc(F)c5)c(Cl)c4)c3c2)o1,> 200,> 200,92.8,164,> 200,1090,9.21,702,1000,–
CS(=O)(=O)C[C@@H](N)c1ccc(-c2ccc3ncnc(Nc4ccc(OCc5cccc(F)c5)c(Cl)c4)c3c2)o1,> 200,> 200,10.8,2.9,> 200,663,6.83,21,69.2,IC50 (cells [7]): 410 nM; AUC(0-t) at 24 h [8]: 20300 ng·h/mL; IC50 (MRC5): > 100 µM; Tmax [9]: 5 h; IC50 (MDA-MB-231): > 100 µM; IC50 (NCI-H460): > 100 µM; Cmax [10]: 2100 ng/mL; MRT [11]: 6.8 h; IC50 (cells [12]): 220 nM; IC50 (MDA-MB-453): 240 nM
CS(=O)(=O)CC(NC1CCCCC1)c1ccc(-c2ccc3ncnc(Nc4ccc(OCc5cccc(F)c5)c(Cl)c4)c3c2)o1 (racemic),> 200,> 200,77.2,58.6,> 200,773,9.13,162,174,–
CN(C)C(CS(C)(=O)=O)c1ccc(-c2ccc3ncnc(Nc4ccc(OCc5cccc(F)c5)c(Cl)c4)c3c2)o1 (racemic),> 200,> 200,6.8,3.6,> 200,604,6.12,36.2,48.6,Activity (Mus musculus): Non-toxic; inhibition in vivo at 200 mg/kg [13]: 58%
CCCCCCOC(=O)N[C@H](CS(C)(=O)=O)c1ccc(-c2ccc3ncnc(Nc4ccc(OCc5cccc(F)c5)c(Cl)c4)c3c2)o1,> 200,> 200,110,158,> 200,1200,> 10,1050,1920,–
CS(=O)(=O)C[C@H](N)c1ccc(-c2ccc3ncnc(Nc4ccc(OCc5cccc(F)c5)c(Cl)c4)c3c2)o1,> 200,> 200,13.5,10.6,> 200,632,9.34,84.1,116,–
